Published values from different studies.
Sample: plasma

Compound	system	conditions	Cmax
C=CC(=O)N1CC2CC(n3nc(-c4ccc(C(=O)Nc5ccccn5)cc4)c4c(N)ncnc43)CC2C1 (centres unmarked)	SCID mouse	oral, 0.2 mg/kg	10.5 ng/mL
CC(C)(C)c1ccc(O)c(CN(Cc2cc(C(C)(C)C)ccc2O)C2CCC(NC(N)=O)CC2)c1 (centres unmarked)	male C57BL/6 mouse	oral, 10 mg/kg, single dose	1020 ng/mL
CC[C@H](C)[C@@H]1NC(=O)[C@@](C)(NC(=O)[C@H](CCCNC(=N)N)NC(=O)[C@H](CC(C)C)NC(=O)[C@@H](NC(=O)[C@H](CCC(N)=O)NC(=O)[C@H](CC(C)C)NC(C)=O)[C@@H](C)O)CCCC=CCCC[C@@](C)(C(=O)N[C@@H](CC(C)C)C(=O)N[C@@H](Cc2ccc3ccccc3c2)C(N)=O)NC(=O)[C@H](CCCNC(=N)N)NC(=O)[C@H](CCC(N)=O)NC1=O	male BALB/c mouse	intravenous, 15 mg/kg	102 µM
COc1ccc(C(O)COc2ccc(-c3csc(-c4ccc(OCC(O)c5ccc(OC)c(OC)c5)cc4)n3)cc2)cc1OC (centres unmarked)	C57BL/6 mouse	oral, 30 mg/kg	5980 ng/mL
CN1CCC[C@H](CN2c3ccccc3Sc3ccccc32)C1.O=C(O)CCC(=O)O	mouse	oral, 64 mg/kg, single dose	1540 ng/mL
Cc1nc(-c2cnc(NC(C)C)n(C)c2=O)ccc1Oc1ccnc(-c2cnn(C)c2)c1	female mouse	oral, 7.5 mg/kg, single dose	4450 ng/mL
COc1ccc([C@@]23Oc4cc(OC)cc(OC)c4[C@]2(O)[C@H](O)[C@H](C(=O)N(C)C)[C@H]3c2ccccc2)cc1	mouse	intravenous, 5 mg/kg	~11 µM
CS(=O)(=O)CCNCc1ccc(-c2ccc3ncnc(Nc4ccc(OCc5cccc(F)c5)c(Cl)c4)c3c2)o1	nude mouse	oral, 50 mg/kg, single dose	6470 ng/mL
